Key:
[1] = target: T1, Cholesterol side-chain cleavage enzyme, mitochondrial (Bos taurus, UniProt P00189); assay: Inhibition of bovine cholesterol side-chain cleavage desmolase, cytochrome P450 11A1; none; conditions: cattle
T1 sequence (P00189 whole entry): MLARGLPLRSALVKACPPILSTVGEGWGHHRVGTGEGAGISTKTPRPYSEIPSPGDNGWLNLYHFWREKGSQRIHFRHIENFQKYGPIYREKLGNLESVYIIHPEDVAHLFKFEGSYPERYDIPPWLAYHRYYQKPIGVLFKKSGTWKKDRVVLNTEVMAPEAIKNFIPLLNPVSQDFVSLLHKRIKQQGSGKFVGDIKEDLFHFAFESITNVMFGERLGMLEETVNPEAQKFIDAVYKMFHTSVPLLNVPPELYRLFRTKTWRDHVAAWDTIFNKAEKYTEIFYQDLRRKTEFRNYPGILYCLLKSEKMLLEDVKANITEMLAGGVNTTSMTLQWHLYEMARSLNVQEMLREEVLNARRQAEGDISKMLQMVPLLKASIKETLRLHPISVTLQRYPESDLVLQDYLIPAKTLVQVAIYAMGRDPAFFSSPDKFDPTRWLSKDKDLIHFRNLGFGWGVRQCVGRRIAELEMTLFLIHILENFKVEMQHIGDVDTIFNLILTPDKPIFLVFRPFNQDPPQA
In short: (§1)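 Enzyme source was the mitochondrial fraction of bovine adrenal cortex, stored at -70 °C. Substrate [14C]cholesterol; [14C]isocaproic acid released was measured. Inhibitors were added in 10 μL ethanol (ethanol alone in controls) to a 1.0 mL assay and preincubated 5 min at 30 °C. The reaction was started with 1 mg mitochondrial protein and sampled at 2, 4 and 6 min. Result given as % of control rate; apparent Ki from Lineweaver-Burk plots.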

Aromatase = target: T2, Aromatase (Homo sapiens, UniProt P11511); assay: Inhibition of human placental aromatase Cytochrome P450 19A1; none
T2 sequence (P11511 whole entry): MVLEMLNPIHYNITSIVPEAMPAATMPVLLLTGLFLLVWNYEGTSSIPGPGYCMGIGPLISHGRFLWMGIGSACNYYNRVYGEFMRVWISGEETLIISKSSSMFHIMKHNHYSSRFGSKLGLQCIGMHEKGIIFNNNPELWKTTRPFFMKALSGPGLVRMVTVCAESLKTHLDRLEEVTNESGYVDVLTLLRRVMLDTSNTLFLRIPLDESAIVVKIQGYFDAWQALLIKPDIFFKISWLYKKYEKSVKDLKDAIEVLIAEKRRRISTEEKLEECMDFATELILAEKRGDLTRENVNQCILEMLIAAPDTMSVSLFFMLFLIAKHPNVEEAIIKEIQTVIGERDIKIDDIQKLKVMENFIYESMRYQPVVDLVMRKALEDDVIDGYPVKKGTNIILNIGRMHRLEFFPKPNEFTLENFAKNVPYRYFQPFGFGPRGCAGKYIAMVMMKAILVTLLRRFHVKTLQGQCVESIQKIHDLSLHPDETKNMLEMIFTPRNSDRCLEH

[2] = target: T1, Cholesterol side-chain cleavage enzyme, mitochondrial; assay: (§2) Inhibition of bovine cholesterol side-chain cleavage desmolase, cytochrome P450 11A1; set-up: concentration or dose not given beside the values; conditions: cattle; in short: as §1
[3] = target: T1, Cholesterol side-chain cleavage enzyme, mitochondrial; assay: as §2; conditions: cattle; in short: as §1

Row | Compound | Inhibition [1] | Inhibition (Aromatase) | Inhibition [2] | Inhibition [3]
1 | CCC1(c2ccc(N)c(O)c2)CCC(=O)NC1=O (stereo not drawn) | Not Active | Not Active | – | –
2 | CCC1(c2ccc(N)cc2)CC(N)C(=O)NC1=O (stereo not drawn) | – | – | 45% | –
3 | CCC1(c2ccc(N)cc2)CCC(=O)N(N)C1=O (stereo not drawn) | – | – | 50% | –
4 | CCC1(c2ccc(NC(C)=O)cc2)CCC(=O)NC1=O (stereo not drawn) | Not Active | Not Active | – | –
5 | CCC1(c2cccc(N)c2)CCC(=O)NC1=O (stereo not drawn) | – | – | – | 13%
6 | CCC1(c2ccc(NC=O)cc2)CCC(=O)NC1=O (stereo not drawn) | – | – | 12% | –
7 | CCC1(c2ccc(O)c([N+](=O)[O-])c2)CCC(=O)NC1=O (stereo not drawn) | Not Active | Not Active | – | –
8 | CCC1(c2ccc(O)c(N)c2)CCC(=O)NC1=O (stereo not drawn) | – | Not Active | 35% | –
9 | CCC1(c2ccc([N+](=O)[O-])cc2)CCC(=O)NC1=O (stereo not drawn) [4-NITROGLUTETHIMIDE] | – | – | 20% | –
10 | CCC1(c2ccc(N)cc2)CCC(=O)NC1=O (stereo not drawn) [AMINOGLUTETHIMIDE] | – | – | 85% | –
11 | CCC1(c2ccccc2)CCC(=O)NC1=O (stereo not drawn) [GLUTETHIMIDE] | Not Active | Not Active | – | –
12 | CCC1(c2ccc(O)cc2)CCC(=O)NC1=O (stereo not drawn) [P-HYDROXYGLUTETHIMIDE] | Not Active | Not Active | – | –

Reference: ChEMBL document CHEMBL1122309 (J Med Chem, 1983)
